Measurements from article PMC10205660 (Chemistry (Weinheim an der Bergstrasse, Germany), 2023).
Read-outs that look alike come from different tables or passages of the source.

Legend:
Type in all cases: cell-based
A549 (lung cancer) = experiment: Antiproliferative activity, A549; conditions: Homo sapiens
MCF7 (breast cancer) = experiment: Antiproliferative activity, MCF7
K562 (leukemia) = experiment: Antiproliferative activity, K562
[1] = tested on: Hsp90-dependent client proteins (pAkt, Cyclin D1, GLUT1), Hsp70, Hsp90 in MCF7 cells; conditions: MCF7, 48 h, Western blot; versus vehicle 0.25% DMSO
Procedure, shortened: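 MCF7 cells exposed to test compound at the stated amounts for 48 h, alongside vehicle (0.25% DMSO) and 1 μM geldanamycin as the reference Hsp90 inhibitor. Cell lysates were immunoblotted for pAkt, Cyclin D1, GLUT1, Hsp70, Hsp90 and F1F0 ATP synthase.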

[2] = tested on: MCF7, K562 and A549 cell lines; experiment: Antiproliferative activity, statements in text without a single cell line; conditions: for antiproliferative activity at highest concentration: at 4 μM; for fold reduction in activity compared to cruentaren A: versus cruentaren A, cell line not stated
[3] = A549, read-out: IC50 values A549
[4] = Homo sapiens, MCF7, read-out: IC50 values MCF7
[5] = Homo sapiens, K562, read-out: IC50 values K562
[6] = Homo sapiens, MCF7, read-out: IC50 values MCF7, MCF7
[7] = Homo sapiens, K562, read-out: IC50 values K562, K562

Compound | IC50 (A549 (lung cancer); [3]) | IC50 (MCF7 (breast cancer); [4]) | IC50 (K562 (leukemia); [5]) | IC50 (MCF7 (breast cancer); [6]) | IC50 (K562 (leukemia); [7]) | also measured
CCC[C@H](O)[C@@H](C)C(=O)NC/C=C\C[C@@H](C)[C@@H](O)[C@H](C)[C@@H]1C/C=C\C[C@H](C)C(=O)Cc2cc(OC)cc(O)c2C(=O)O1 [Compound 2, (2R,3S)-3-hydroxy-N-((5R,6R,7S,Z)-6-hydroxy-7-((3S,8S,Z)-14-hydroxy-12-methoxy-8-methyl-1,9-dioxo-3,4,7,8,9,10-hexahydro-1H-benzo[c][1]oxacyclododecin-3-yl)-5-methyloct-2-en-1-yl)-2-methylhexanamide] | 1640 nM | 972 nM | 1280 nM |  |  | 
CCC[C@H](O)[C@@H](C)C(=O)NC/C=C\C[C@@H](C)[C@@H](O)[C@H](C)[C@@H]1C/C=C\C[C@H](C)[C@H](OC(=O)CN)Cc2cc(OC)cc(O)c2C(=O)O1 [Compound 3, (3S,8S,9R,Z)-14-hydroxy-3-((2S,3R,4R,Z)-3-hydroxy-8-((2R,3S)-3-hydroxy-2-methylhexanamido)-4-methyloct-6-en-2-yl)-12-methoxy-8-methyl-1-oxo-3,4,7,8,9,10-hexahydro-1H-benzo[c][1]oxacyclododecin-9-yl glycinate] | 1740 nM | 87.5 nM | 14.8 nM |  |  | fold difference of IC50 versus cruentaren A (K562 (leukemia); K562, versus cruentaren A): 10 fold
CCC[C@H](O)[C@@H](C)C(=O)NC/C=C\C[C@@H](C)[C@@H](O)[C@H](C)[C@@H]1C/C=C\C[C@H](C)[C@H](OC(=O)[C@@H](C)N)Cc2cc(OC)cc(O)c2C(=O)O1 [Compound 4, (3S,8S,9R,Z)-14-hydroxy-3-((2S,3R,4R,Z)-3-hydroxy-8-((2R,3S)-3-hydroxy-2-methylhexanamido)-4-methyloct-6-en-2-yl)-12-methoxy-8-methyl-1-oxo-3,4,7,8,9,10-hexahydro-1H-benzo[c][1]oxacyclododecin-9-yl D-alaninate] | 2450 nM |  |  | 55.5 nM | 1320 nM | levels of Hsp70 and Hsp90 (heat shock response) [1]: remained at the same level as vehicle control
CCC[C@H](O)[C@@H](C)C(=O)NC/C=C\C[C@@H](C)[C@@H](O)[C@H](C)[C@@H]1C/C=C\C[C@H](C)[C@H](OC(=O)[C@H](N)C(C)C)Cc2cc(OC)cc(O)c2C(=O)O1 [Compound 5, (3S,8S,9R,Z)-14-hydroxy-3-((2S,3R,4R,Z)-3-hydroxy-8-((2R,3S)-3-hydroxy-2-methylhexanamido)-4-methyloct-6-en-2-yl)-12-methoxy-8-methyl-1-oxo-3,4,7,8,9,10-hexahydro-1H-benzo[c][1]oxacyclododecin-9-yl D-valinate] | 1330 nM |  |  | 101 nM | 968 nM | 
CCC[C@H](O)[C@@H](C)C(=O)NC/C=C\C[C@@H](C)[C@@H](O)[C@H](C)[C@@H]1C/C=C\C[C@H](C)[C@H](OC(=O)[C@H](N)Cc2ccccc2)Cc2cc(OC)cc(O)c2C(=O)O1 [Compound 6, (3S,8S,9R,Z)-14-hydroxy-3-((2S,3R,4R,Z)-3-hydroxy-8-((2R,3S)-3-hydroxy-2-methylhexanamido)-4-methyloct-6-en-2-yl)-12-methoxy-8-methyl-1-oxo-3,4,7,8,9,10-hexahydro-1H-benzo[c][1]oxacyclododecin-9-yl D-phenylalaninate] | 1280 nM |  |  | 114 nM | 1120 nM | 
CCC[C@H](OC(=O)[C@H](N)Cc1ccccc1)[C@@H](C)C(=O)NC/C=C\C[C@@H](C)[C@@H](O)[C@H](C)[C@@H]1C/C=C\C[C@H](C)[C@H](OC(=O)[C@H](N)Cc2ccccc2)Cc2cc(OC)cc(O)c2C(=O)O1 [Compound 7, (2R,3S)-1-(((5R,6R,7S,Z)-7-((3S,8S,9R,Z)-9-((D-phenylalanyl)oxy)-14-hydroxy-12-methoxy-8-methyl-1-oxo-3,4,7,8,9,10-hexahydro-1H-benzo[c][1]oxacyclododecin-3-yl)-6-hydroxy-5-methyloct-2-en-1-yl)amino)-2-methyl-1-oxohexan-3-yl D-phenylalaninate] | 2460 nM |  |  | 51 nM | 65 nM | IC50 (MCF7 (breast cancer); read-out: IC50 values MCF7, MCF7): 51.3 nM; IC50 (K562 (leukemia); read-out: IC50 values K562, K562): 64.6 nM
CCC[C@H](OC(C)=O)[C@@H](C)C(=O)NC/C=C\C[C@@H](C)[C@@H](O)[C@H](C)[C@@H]1C/C=C\C[C@H](C)[C@H](OC(C)=O)Cc2cc(OC)cc(O)c2C(=O)O1 [Compound 8, (2R,3S)-1-(((5R,6R,7S,Z)-7-((3S,8S,9R,Z)-9-acetoxy-14-hydroxy-12-methoxy-8-methyl-1-oxo-3,4,7,8,9,10-hexahydro-1H-benzo[c][1]oxacyclododecin-3-yl)-6-hydroxy-5-methyloct-2-en-1-yl)amino)-2-methyl-1-oxohexan-3-yl acetate] | 3360 nM | 574 nM | 1280 nM |  |  | 
CCC[C@H](OC(C)=O)[C@@H](C)C(=O)NC/C=C\C[C@@H](C)[C@@H](OC(C)=O)[C@H](C)[C@@H]1C/C=C\C[C@H](C)[C@H](OC(C)=O)Cc2cc(OC)cc(O)c2C(=O)O1 [Compound 9, (2R,3R,4R,Z)-2-((3S,8S,9R,Z)-9-acetoxy-14-hydroxy-12-methoxy-8-methyl-1-oxo-3,4,7,8,9,10-hexahydro-1H-benzo[c][1]oxacyclododecin-3-yl)-8-((2R,3S)-3-acetoxy-2-methylhexanamido)-4-methyloct-6-en-3-yl acetate] | > 4000 nM | > 4000 nM | > 4000 nM |  |  | antiproliferative activity at highest concentration [2]: inactive
CCC[C@H](O)[C@@H](C)C(=O)NC/C=C\C[C@@H](C)[C@@H](O)[C@H](C)[C@@H]1C/C=C\C[C@H](C)[C@H](OC(C)=O)Cc2cc(OC)cc(O)c2C(=O)O1 [Compound 10, (3S,8S,9R,Z)-14-hydroxy-3-((2S,3R,4R,Z)-3-hydroxy-8-((2R,3S)-3-hydroxy-2-methylhexanamido)-4-methyloct-6-en-2-yl)-12-methoxy-8-methyl-1-oxo-3,4,7,8,9,10-hexahydro-1H-benzo[c][1]oxacyclododecin-9-yl acetate] | 1960 nM |  |  | 174 nM | 1160 nM | IC50 (A549 (lung cancer); A549, read-out: IC50 A549): 1960 nM; IC50 (MCF7 (breast cancer); Homo sapiens, MCF7, read-out: IC50 MCF7, MCF7): 170 nM; IC50 (K562 (leukemia); Homo sapiens, K562, read-out: IC50 K562, K562): 1160 nM
CCC[C@H](O)[C@@H](C)C(=O)NC/C=C\C[C@@H](C)[C@@H](OC(C)=O)[C@H](C)[C@@H]1C/C=C\C[C@H](C)[C@H](OC(C)=O)Cc2cc(OC)cc(O)c2C(=O)O1 [Compound 11, (2R,3R,4R,Z)-2-((3S,8S,9R,Z)-9-acetoxy-14-hydroxy-12-methoxy-8-methyl-1-oxo-3,4,7,8,9,10-hexahydro-1H-benzo[c][1]oxacyclododecin-3-yl)-8-((2R,3S)-3-hydroxy-2-methylhexanamido)-4-methyloct-6-en-3-yl acetate] | > 4000 nM | > 4000 nM | > 4000 nM |  |  | antiproliferative activity at highest concentration [2]: inactive
CCC[C@H](O)[C@@H](C)C(=O)NCCCC[C@@H](C)[C@@H](O)[C@H](C)[C@@H]1CCCC[C@H](C)[C@H](O)Cc2cc(OC)cc(O)c2C(=O)O1 [Compound 12, (2R,3S)-N-((5R,6R,7S)-7-((3S,8S,9R)-9,14-dihydroxy-12-methoxy-8-methyl-1-oxo-3,4,5,6,7,8,9,10-octahydro-1H-benzo[c][1]oxacyclododecin-3-yl)-6-hydroxy-5-methyloctyl)-3-hydroxy-2-methylhexanamide] | 4000 nM |  |  | 179 nM | 1390 nM | 
CCC[C@H](O)[C@@H](C)C(=O)NC[C@H](O)[C@H](O)C[C@@H](C)[C@@H](O)[C@H](C)[C@@H]1C/C=C\C[C@H](C)[C@H](O)Cc2cc(OC)cc(O)c2C(=O)O1 [Compound 14, (2R,3S)-N-((2S,3R,5R,6R,7S)-7-((3S,8S,9R,Z)-9,14-dihydroxy-12-methoxy-8-methyl-1-oxo-3,4,7,8,9,10-hexahydro-1H-benzo[c][1]oxacyclododecin-3-yl)-2,3,6-trihydroxy-5-methyloctyl)-3-hydroxy-2-methylhexanamide] | 1540 nM |  |  | 189 nM | 1270 nM | fold reduction in activity compared to cruentaren A [2]: ~ 40 fold
CCC[C@H](O)[C@@H](C)C(=O)NC[C@@H]1C[C@@H]1C[C@@H](C)[C@@H](O)[C@H](C)[C@@H]1C/C=C\C[C@H](C)[C@H](O)Cc2cc(OC)cc(O)c2C(=O)O1 [Compound 15, (2R,3S)-N-(((1R,2R)-2-((2R,3R,4S)-4-((3S,8S,9R,Z)-9,14-dihydroxy-12-methoxy-8-methyl-1-oxo-3,4,7,8,9,10-hexahydro-1H-benzo[c][1]oxacyclododecin-3-yl)-3-hydroxy-2-methylpentyl)cyclopropyl)methyl)-3-hydroxy-2-methylhexanamide] | 1240 nM |  |  | 520 nM | 1120 nM | fold reduction in activity compared to cruentaren A [2]: 100 fold
CCC[C@H](O)[C@@H](C)C(=O)NC/C=C/C[C@@H](C)[C@@H](O)[C@H](C)[C@@H]1C/C=C\C[C@H](C)[C@H](O)Cc2cc(OC)cc(O)c2C(=O)O1 [Compound 16, (2R,3S)-N-((5R,6R,7S,E)-7-((3S,8S,9R,Z)-9,14-dihydroxy-12-methoxy-8-methyl-1-oxo-3,4,7,8,9,10-hexahydro-1H-benzo[c][1]oxacyclododecin-3-yl)-6-hydroxy-5-methyloct-2-en-1-yl)-3-hydroxy-2-methylhexanamide] | 1750 nM |  |  | 6.37 nM | 48.3 nM | levels of Hsp70 and Hsp90 (heat shock response) [1]: remained at the same level as vehicle control
COC1=C2C[C@@H](C)C[C@H](OC)[C@H](O)[C@@H](C)/C=C(\C)[C@H](OC(N)=O)[C@@H](OC)/C=C\C=C(/C)C(=O)NC(=CC1=O)C2=O [geldanamycin, reference compound] |  |  |  |  |  | levels of Hsp70 and Hsp90 (heat shock response) [1]: increased
